# Screens as filed in PubChem.
# p97 ATPase inh – inhibitors of human p97 ATPase, primary screen, biochemical | Transitional endoplasmic reticulum ATPase (Homo sapiens), P55072 | recombinant p97 ATPase, Kinase-Glo ATP luminescence, 3 h | inhibition, % at 8 µM | 220,000 compounds, 0.42% hits; in the data active = inhibition above about 15%;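 note: 0% = DMSO vehicle and 100% = wells lacking enzyme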
# RanGTP-Imp inh – inhibitors of RanGTP-importin-beta interaction, primary screen, biochemical, FRET, CFP-Ran, YFP-importin-beta, homogeneous | cell-free CFP-Ran/YFP-importin-beta FRET ratio | 300,000 compounds, 1.1% hits | inhibition, % (no concentration beside the values) | Ran GTPase (GTP-bound) - importin-beta complex;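 active = more than half of the replicate wells show a fall in the fluorescence ratio signal beyond about 16%, limit read from the data, passing the limit was not always enough; inconclusive = exactly half of the replicate wells pass the set limit; inactive = fewer than half of replicates pass the limit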;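 note: 0% = DMSO wells and 100% = Ran loaded with GDP instead of GTP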
# Runt-CBFb FRET – inhibitors of RUNX1 Runt–CBFb binding, primary screen, biochemical, FRET, Cerulean-Runt, Venus-CBFb, uHTS; AID 1496, 2009; Cerulean-Runt/Venus-CBFb FRET ratio 530/480, 1 h; inhibition, % at 20 µM; 220,000 compounds, 0.46% hits; Runt-related transcription factor 1 (Homo sapiens) + Core-binding factor subunit beta …;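 active = inhibition over about 50% at 20 µM in the single-dose screen, limit read from the data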;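 note: 0% = DMSO wells and 100% = excess unlabeled CBFb competitor control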
# Target sequence (Q01196 whole entry, looked up): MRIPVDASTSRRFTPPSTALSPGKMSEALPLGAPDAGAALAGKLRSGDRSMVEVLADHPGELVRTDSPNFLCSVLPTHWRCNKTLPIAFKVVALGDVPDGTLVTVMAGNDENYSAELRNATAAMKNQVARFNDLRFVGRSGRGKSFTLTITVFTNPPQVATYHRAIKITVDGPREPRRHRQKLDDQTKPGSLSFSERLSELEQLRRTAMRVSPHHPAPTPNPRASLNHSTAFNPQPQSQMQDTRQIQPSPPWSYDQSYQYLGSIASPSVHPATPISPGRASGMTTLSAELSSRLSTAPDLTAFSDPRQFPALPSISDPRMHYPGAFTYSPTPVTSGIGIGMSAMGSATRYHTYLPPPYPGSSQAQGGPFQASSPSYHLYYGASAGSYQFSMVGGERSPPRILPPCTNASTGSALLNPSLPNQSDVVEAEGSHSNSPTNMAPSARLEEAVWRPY
# Target sequence (Q13951 whole entry, looked up): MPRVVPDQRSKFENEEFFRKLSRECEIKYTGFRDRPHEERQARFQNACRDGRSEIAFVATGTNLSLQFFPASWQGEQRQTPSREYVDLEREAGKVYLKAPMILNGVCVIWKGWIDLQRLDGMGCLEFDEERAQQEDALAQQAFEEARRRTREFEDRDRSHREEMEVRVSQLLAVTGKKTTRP
#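 Assay system: Cerulean-Runt domain / Medium: Tris 50 mM pH 7.5, KCl, K2SO4, 0.01% BSA / Timing: protein complex preformed 1 h, compound exposure 1 h, room temperature, dark / Measured by: FRET, excitation 422 nm, emission at 530 and 480 nm / Evaluation: loss of energy transfer signal / Control set: 5 µM unlabeled CBFb as full-inhibition high control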
# Hck-Nef inh – inhibitors of Nef-activated human Hck kinase, primary screen, biochemical, Z-Lyte FRET, 384-well, Hck-YEEI; Recombinant Hck-YEEI plus Nef, Z-Lyte FRET kinase assay; inhibition, % at 20 µM; 220,000 compounds, 0.68% hits; AID 463187, 2010;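 active = Hck-Nef kinase inhibition above about 50%, limit read from the data; inactive = inhibition below that limit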;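 note: 0% = DMSO with Hck plus Nef and 100% = Hck alone without Nef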
# Runt-SMMHC FRET – inhibitors of RUNX1 Runt–CBFb-SMMHC binding, primary screen, biochemical, FRET, Cerulean-Runt, Venus-CBFb-SMMHC, uHTS. inhibition, % at 20 µM. Runt-related transcription factor 1 (Homo sapiens) + Core-binding factor subunit beta …. 220,000 compounds, 0.74% hits. Cerulean-Runt/Venus-CBFb-SMMHC FRET ratio 530/480, 1 h;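 active = mean inhibition across duplicate retests at 20 µM reaching about 50%, limit read from the data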;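 note: 0% = DMSO wells and 100% = wells with excess untagged CBFb-SMMHC; inhibitors lower the FRET ratio by blocking Runt binding to CBFb-SMMHC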
# Tb hexokinase – Trypanosoma brucei hexokinase 1 inhibitors, primary screen, biochemical, G6PDH-coupled NADH absorbance, MLSCN library; 220,000 compounds, 0.11% hits; AID 1430, 2008; inhibition, % at 10 µM; hexokinase 1 [Trypanosoma brucei]; recombinant TbHK1, G6PDH-coupled NADH A340;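 active = inhibition of 50% or more in the single-dose primary screen; inactive = inhibition below 50%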
# * = called active by the depositor; ? = inconclusive; nt = no result given; + = active, no number. Shown are actives, neighbours in structure and some others; about 2.1% of the full set was active somewhere.
SMILES,p97 ATPase inh,RanGTP-Imp inh,Runt-CBFb FRET,Hck-Nef inh,Runt-SMMHC FRET,Tb hexokinase
COc1ccc2oc(=O)c(C(=O)NCc3ccccc3)cc2c1,nt,-2.3,nt,nt,nt,nt
CC(NC(=O)c1ccc(NC2=NC3CS(=O)(=O)CC3S2)cc1)c1ccccc1 (configuration not stated),nt,2.1,nt,nt,nt,nt
COc1cc(-c2nnc(COC(=O)c3nn(CC(C)C)c(=O)c4ccccc34)o2)cc(OC)c1OC,nt,5.8,nt,nt,nt,nt
COc1ccc(CNC(=O)CN(Cc2ccccc2)C(=O)CCC(=O)Nc2ccccn2)cc1,nt,-0.6,nt,nt,nt,nt
COc1ccccc1OCCNC(=O)Cc1ccc(S(=O)(=O)N2CCOCC2)s1,nt,2.9,nt,nt,nt,nt
COc1ccc(NC(=O)CN2C(=O)COc3ccc(S(=O)(=O)N4CCCCC4)cc32)c(OC)c1,nt,7.6,nt,nt,nt,nt
Cc1ccc(C(=O)Nc2ccc(S(=O)(=O)N3CCOCC3)cc2)cc1Br,nt,3.9,nt,nt,nt,nt
CCCCn1c(N)c(N(CCOC)C(=O)C2CCN(c3ncnc4sc(C)c(C)c34)CC2)c(=O)[nH]c1=O,nt,2.8,nt,nt,nt,nt
CCN1C(=O)CSc2ccc(C(=O)NCc3ccco3)cc21,4.8,23.0*,0.9,-2.3,6.9,0.2
Cc1cc(OCCCCn2ccnc2)cc(C)c1Cl,-1.1,-2.9,nt,5.2,-3.8,2.4
Cc1onc(-c2c(F)cccc2Cl)c1C(=O)NCCc1ccncc1,nt,1.6,nt,nt,nt,nt
Nn1cnc2c(c1=O)C1(CCCCC1)Cc1ccccc1-2,-0.1,26.0*,-2.2,3.0,-4.0,-4.6
O=C(c1nc2ccc(Cl)cn2c1CN1CCC[C@H]1CO)N1CCCCCCC1,nt,22.1*,nt,nt,nt,nt
Cc1cccn2c(=O)c3cc(C(=O)NCC4CCCO4)c(=N)n(C4CCCCC4)c3nc12 (configuration not stated),nt,+,nt,nt,nt,nt
Cc1ccc(-n2c(C)nc3c(cnn3-c3ccc(C)c(C)c3)c2=O)cc1C,-9.6,30.1*,-1.3,-0.3,3.9,3.5
COc1ccccc1N=Cc1c(C)c(C#N)c2[nH]c3ccccc3n2c1=O,6.0,2.1,-2.8,53.4*,-41.7,-6.9
COc1ccccc1NS(=O)(=O)c1cc(NC(=O)c2sccc2C)ccc1N1CCOCC1,8.1,2.2,0.2,19.9,1.3,-19.8
COc1cc(CC(NC(C)=O)C(=O)NC2CCN(S(=O)(=O)c3ccc(NC(C)=O)cc3)CC2)cc(OC)c1 (configuration not stated),nt,0.4,nt,nt,nt,nt
CCOc1ccc(NC(=O)CN2C(=O)S/C(=C/c3cccn3C)C2=O)cc1,2.4,16.4*,-11.7,17.9,-46.7,-8.0
Oc1ccc(N=C/C=C/c2ccc(Br)cc2)cc1-c1nc2ccccc2s1,-1.3,38.4*,33.5,3.3,35.6,1.3
CC1CCCN(Cc2c(O)ccc3c4c(c(=O)oc23)CCCC4)C1 (configuration not stated),0.5,10.4,44.6,64.4*,78.7*,-33.3
CCOC(=O)C(C)Sc1nc2c(c(-c3cccs3)c1C#N)CCC2 (configuration not stated),-2.6,109.0*,1.9,6.5,32.8,24.7
Nc1cccc2nc3ccccc3cc12,-6.6,175.5*,19.8,75.7*,57.8*,-13.4
CCOc1ccc(-c2csc(NC(=O)CSCC(=O)O)n2)c2ccccc12,-0.6,0.3,27.2,16.0,97.4*,-10.4
COc1ccc2cc(C(=O)NCc3ccco3)c(=O)oc2c1,1.0,?,35.1,3.7,76.8*,-19.9
SMILES,p97 ATPase inh,RanGTP-Imp inh,Runt-CBFb FRET,Hck-Nef inh,Runt-SMMHC FRET,Tb hexokinase
CC(C)CC[n+]1ccn(-c2nc3ccccc3nc2[N-]S(=O)(=O)c2ccc(Cl)cc2)c1,0.2,30.2*,10.7,14.1,25.9,-3.9
CCCCc1cc(=O)oc2cc(O)cc(O)c12,7.6,4.8,35.4,-40.9,61.0*,-31.3
COc1cc(NC(=O)c2ccc(Cl)cc2)c(Cl)cc1NC(=O)c1cccnc1,nt,-0.5,nt,nt,nt,nt
CCOC(=O)NC(Nc1sc2c(c1C(=O)OC)CCN(C)C2)(C(F)(F)F)C(F)(F)F,2.4,56.5*,37.8,-0.1,46.7,-2.9
Cc1ccc(OCc2cc(C(=O)N(C)CCc3nc4ccccc4[nH]3)no2)cc1C,nt,-5.5,nt,nt,nt,nt
CN1CCCC1CCNc1ccc2c(=O)c3ccccc3oc2c1 (configuration not stated),nt,49.2*,nt,nt,nt,nt
CC(C1CC2CCC1C2)N1CC(O)=C(c2nc3ccccc3[nH]2)C1=N (configuration not stated),-3.7,?,1.2,0.0,1.9,-2.4
NS(=O)(=O)c1ccc(N/N=C/c2ccccc2C(=O)O)c([N+](=O)[O-])c1,1.2,-4.2,-2.8,-2.9,1.5,-36.0
COc1cccc2c(=O)c3cccc(N)c3[nH]c12,9.9,127.2*,-59.1,35.3,nt,-9.3
CCOn1c(=O)c(-c2cccs2)[n+]([O-])c2ccccc21,3.1,20.6*,8.2,-16.1,9.9,10.9
COc1ccc(C(=O)c2sc3nc(-c4ccccc4)ccc3c2N)cc1,-1.5,nt,-77.8,-8.6,-21.5,2.5
O=C(c1cc(COc2c(F)cccc2F)on1)N(Cc1ccccc1)CC1CC1,nt,4.6,nt,nt,nt,nt
CCCCn1c2nc3ccccc3nc2c2c(=N)oc(C)nc21,nt,nt,45.8,nt,78.9*,nt
Cc1ccc(-c2nn3c(C)nnc3s2)cc1NC(=O)c1ccc(-c2cccc(Cl)c2)o1,7.2,10.4,11.9,15.2,-3.6,-11.6
NS(=O)(=O)c1ccc(CNC(=O)Cc2ccccc2[N+](=O)[O-])cc1,nt,0.0,nt,nt,nt,nt
O=C(Nc1nccs1)c1cc2c(s1)-c1ccccc1OC2,6.4,4.3,-21.9,3.6,32.5,-2.0
N=c1c(C(=O)NCc2ccc(F)cc2)cc2c(=O)n3ccccc3nc2n1Cc1cccnc1,0.4,180.6*,19.5,10.9,59.0*,-14.5
